HMGR II inh = blocks class II HMG-CoA reductase of Enterococcus faecalis | purified E. faecalis HMGR, NADPH absorbance 340 nm kinetic | inhibition, % at 10 µM | 0.41% of 190,000 active | AID 1066;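 active means inhibition above a set limit, the median over all tested compounds plus 3 SD, cut at about 9.5% in these data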;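 further: enzyme runs in reverse so mevalonate oxidation gives rising NADPH absorbance; 0% = complete reaction with DMSO and 100% = background rate lacking mevalonate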
RAM inhibit = inhibitors of the yeast RAM network; S. cerevisiae dse1pr::URA3 reporter, 5-FOA growth OD615, 2 d; analog-sensitive cbk1-as2 kinase mutant strain; inhibition, % at 50 µM; 1.8% of 190,000 active; AID 868;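 active means inhibition above a set limit, 3 SD over mean compound inhibition, cut at about 8.4% in these data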;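 further: 0% = DMSO-only wells with no growth and 100% = 10 µM 1-NA-PP1 full growth; inhibition rescues growth on 5-FOA so higher OD means more RAM inhibition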
Yeast lifespan up = yeast lifespan extension | 0.68% of 130,000 active | inhibition of the nicotinamide effect, % at 10 µM | S. cerevisiae growth with nicotinamide, OD615; deaD strain in restrictive glucose medium;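 active means inhibition above a set limit, placed 3 SD over the median of all compounds, cut at about 26% in these data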;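 further: 0% = nicotinamide-treated wells and 100% = cells grown without nicotinamide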
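Assay system: DeaD-strain S. cerevisiae. Medium: CSMM-D glucose medium, restrictive. Reagent: nicotinamide, 1.5 mM, co-present with compound. Compound: 10 µM single point, 0.25% DMSO. Schedule: culture preincubation 4 h, compound exposure 48 h, both 30 °C. Detection: absorbance at 615 nm.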
MT stabilizer = microtubule stabilizers in HeLa cells | HeLa tubulin immunostaining HCS, 24 h; share of cells brighter than vehicle mean+2SD | % tubulin-high responders, % at 10 µM | 0.83% of 200,000 active | AID 2205;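 active means plate Z-score above 3 for both tubulin-high and condensed-nucleus cell shares, with cell loss under 80%, at 10 µM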;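 further: anti alpha tubulin signal scored within the nucleus-defined area of each cell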
bCat nuc transl = alters nuclear translocation of beta-catenin in HeLa cells; immunofluorescence imaging; nuclear translocation activity, % at 5 µM; 0.3% of 190,000 active; AID 1665;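 active means nuclear translocation activity above 50% at 5 µM, with a well cell count of 50 or more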;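 further: per-cell ratio of nuclear to cytoplasmic median beta-catenin stain intensity; plate controls were DMSO negative control for no effect and GSK-3 inhibitor IX positive control for full effect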
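Test system: human HeLa cells, native beta-catenin. Compound dosing: 5 µM primary single dose, 0.1% DMSO, 0.02–20 µM confirmation series. Incubation: compound exposure 24 h at 37°C. Detection: beta-catenin immunostaining with DAPI counterstain, 20x imaging, 6 fields/well. Read-out basis: Nuclear/cytoplasmic beta-catenin signal ratio, % activation.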
Yeast growth inh = reduces growth of yeast BB579 in restrictive medium. S. cerevisiae BB579 growth, OD615, 48 h. inhibition, % at 10 µM. 0.51% of 140,000 active;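 active means inhibition above a set limit, 3 SD over the mean compound inhibition, cut at about 44% in these data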
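Test system: Saccharomyces cerevisiae DeaD strain BB579, replicative lifespan model yeast | Buffer or medium: Restrictive CSMM-D medium | Doses: One dose, 10 µM compound with 0.25% DMSO | Incubation: 48 h exposure, 30 °C | Detection: Culture absorbance at 615 nm | Control set: Amphotericin B at 10 µg/mL as positive control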
Numbers without * were called inactive; / = no result given; ! = a repeat was not active. A selection: hits, their analogues and other compounds. The true share with any hit is near 3.5%.

SMILES	HMGR II inh	RAM inhibit	Yeast lifespan up	MT stabilizer	bCat nuc transl	Yeast growth inh
CCOC(=O)c1[nH]nc(C(=O)c2ccc(Br)cc2)c1O	2.5	2.4	48.5*	5.8	-1.9	-35.2
COc1cc2c(cc1NC(=O)CSc1ccccc1)oc1ccccc12	-2.1	10.6*	2.5	2.7	-0.5	-14.1
CCOC(=O)N1CCN(C(=O)C(CC)n2nc(C)c3sc4ccccc4c3c2=O)CC1 (stereo not drawn)	1.4	2.4	3.1	2.4	/	-26.2
COc1ccc(C(=O)/C=C/c2ccc(O)cc2)cc1	-2.3	-0.9	/	4.0	0.2	/
O=C(c1ccc(-c2ccccc2)cc1)c1ccccc1C(=O)N1CCOCC1	-1.4	1.8	-24.4	2.6	2.3	-43.3
COc1ccc(N2CS(=O)CC2=O)cc1 (stereo not drawn)	-5.8	1.5	/	2.0	0.4	/
Cc1csc(SCC(=O)NC23CC4CC(CC(C4)C2)C3)n1	2.3	0.4	39.0*	2.2	/	-59.2
CC(=O)O[C@@H]1[C@H]2[C@@H](C[C@@H](C)[C@@H]3CCC(=O)[C@@]13C)OC(=O)[C@@H]2C	/	/	/	/	-1.7	/
COC(=O)Cn1c2ccccc2c2nc(C)sc21	-1.1	-0.2	-13.1	2.6	-0.8	48.8*
Cc1ncc([N+](=O)[O-])n1CC(C)O (stereo not drawn)	15.6*!	1.3	-10.7	3.0	-4.1	-48.5
O=C(Nc1ccc(N2CCOCC2)c(Cl)c1)c1ccc(F)cc1	6.8	3.3	/	3.8	-0.3	-29.6
O=S(Cc1ccccc1)CC(O)(c1ccc(Cl)cc1)c1ccc(Cl)cc1 (stereo not drawn)	-5.2	4.4	-13.2	3.0	0.9	-5.2
O=C(COC(=O)c1cc([N+](=O)[O-])ccc1NCCO)c1ccc(Cl)cc1	-15.8	1.0	-7.4	2.9	-3.1	-27.1
COCCCNC(=O)c1c(N)n(-c2ccccc2)c2nc3ccccc3nc12	/	/	/	/	0.3	/
CN(CC(=O)Nc1ccccc1C(F)(F)F)C(=O)COc1cccnc1[N+](=O)[O-]	-3.4	1.6	/	1.3	1.1	/
COc1cccc(/C=N/NC(=O)NC2CCCCC2)c1O	/	/	/	/	1.4	/
Cc1cc(C)c(S(=O)(=O)c2ccccc2)c(OC(=O)c2cc(F)c(F)cc2Cl)n1	1.9	0.6	43.4*	2.3	-3.6	-67.5
COc1ccc(NC(=O)c2ccc(-c3ccccc3Cl)o2)cc1	-2.0	8.7*	-3.1	3.4	/	-50.9
CN(C[C@H](CC1CCCCC1)N(C[C@H](Cc1ccccc1)N(CCc1ccccc1)N=O)N=O)N=O	2.2	11.2*	/	2.2	-0.2	/
O=c1oc2ccccc2cc1-c1cn2cccnc2n1	-2.6	-0.7	-19.4	2.2	-5.5	53.3*
COc1cccc(C(=O)c2c(C)c(CCC#N)n3ccccc23)c1OC	-2.8	0.7	/	5.2	-0.6	/
CCNC(=S)N(CCc1c(C)[nH]c2ccc(C)cc12)Cc1cccs1	1.4	5.3	/	3.1	-1.9	/
O=S1(=O)Nc2c(ccc3cccnc23)-c2ccccc21	-4.4	-2.0	-12.6	4.6	-3.5	99.7*
COc1ccc(NC(=O)Cn2nnc(-c3ccccc3NS(=O)(=O)c3ccc(OC)cc3)n2)cc1	-4.5	9.5*	11.2	5.8	/	-56.7
CCC(C)NC(=O)CSc1nc2ccsc2c(=O)n1-c1ccc(OC)cc1 (stereo not drawn)	-2.5	3.4	3.2	2.4	-1.1	-14.4
SMILES	HMGR II inh	RAM inhibit	Yeast lifespan up	MT stabilizer	bCat nuc transl	Yeast growth inh
CC(=O)N[C@@H](C)C(=O)N1CCN(S(=O)(=O)c2ccc(Cl)cc2)CC1	2.6	3.4	/	3.5	-2.8	/
O=C(Cc1cccs1)NCc1cccs1	2.2	1.4	-6.1	3.9	-0.2	-7.5
COc1ccc(C(=O)N/C(=C\c2ccco2)C(=O)OCc2ccco2)cc1	/	/	/	/	-0.5	/
CCCCC(=O)Nc1cccc(C(=O)Nc2ccccc2C(=O)O)c1	-1.4	2.1	/	1.3	0.1	/
O=C(O)c1cc(-c2ccc(/C=N/Nc3ccc(Cl)cc3)o2)ccc1Cl	-3.6	4.2	-19.0	1.5	-0.6	94.9*
Cc1cc(OC(=O)c2cc(F)c(F)cc2Cl)nc(C)n1	-8.0	0.2	-3.5	3.6	/	-26.2
COc1ccccc1-c1nnc(SC(C)C(=O)O)n1-c1ccccc1 (stereo not drawn)	-2.8	1.8	/	0.9	-0.3	/
c1ccc(-c2cc(-c3nnc4n3N=C(c3ccc5ccccc5c3)CS4)[nH]n2)cc1	-0.8	7.3	-15.7	20.7*	-0.3	-46.8
O=c1c2cn[nH]c2nc(SCc2c(F)cccc2F)n1-c1ccc(Cl)cc1	4.0	3.1	/	3.9	-1.7	/
COc1ccc(C(CC(=O)O)NC(=O)c2ccccc2)cc1OC (stereo not drawn)	-7.1	3.0	-11.2	3.0	/	-15.5
O=C1CC(c2ccc(F)cc2)CC(O)=C1C=NCCN1CCNCC1 (stereo not drawn)	-1.1	1.1	/	3.5	/	-31.4
CC1CCC(C(C)C)C(OC(=O)CSc2n[nH]c(=O)[nH]c2=O)C1 (stereo not drawn)	-3.9	2.4	47.5*	1.1	-3.3	-46.9
COc1ccc(NS(=O)(=O)c2cc(NC(=O)/C=C/c3ccccc3OC)ccc2N2CCCCC2)cc1	-4.3	10.9*	9.1	2.2	-1.3	-63.0
Cc1ccc(-c2ccc(/C=N/O)o2)cc1[N+](=O)[O-]	-6.2	-0.7	/	3.2	-1.6	/
CCCCCCCCn1c(=O)c(C(=O)OCC)c(O)c2ccccc21	-6.2	0.5	39.1*	1.7	-2.5	16.2
Cc1ccc(Cn2c(=N)c(C(=O)NCc3ccco3)cc3c(=O)n4ccccc4nc32)cc1	-5.9	-0.6	-4.3	4.9	/	-21.1
COc1ccc(OC)c(S(=O)(=O)N2CCC(C(=O)N(C)Cc3ccccc3)CC2)c1	/	/	/	/	1.1	/
C=C(C)c1cccc(C(C)(C)NC(=O)NC2CC(C)(C)NC(C)(C)C2)c1	2.5	1.0	/	1.1	0.8	/
COc1cc(NC(c2ccccc2)c2ccccc2)cc(OC)c1OC	-3.2	8.4*	/	1.6	-2.1	/
O=[N+]([O-])c1ccc(Cl)c(S(=O)(=O)N2CCCCCC2)c1	-1.1	0.9	4.7	3.2	0.0	56.9*
O=C(NCC(=O)N(Cc1cccs1)C(C(=O)NC1CCCCC1)c1ccncc1)c1ccco1 (stereo not drawn)	10.9*	0.1	/	3.2	/	-46.0
COc1ccc2cc(C(C)c3nc4ccccc4c(=O)n3N)ccc2c1 (stereo not drawn)	4.1	6.0	30.9*	4.3	1.2	-48.3
COC(=O)c1nn(-c2ccccc2)c(Cl)c1/C=N/OCc1ccc(C)cc1	-3.2	10.2*	-2.3	1.3	-0.8	-38.4
O=CC1=C(N2CCOCC2)/C(=C/c2ccc(Cl)cc2)CC1	2.5	-0.1	/	1.2	-2.0	/
COc1cc(C2C(C#N)=C(N)Oc3cc(N)ccc32)cc(OC)c1OC (stereo not drawn)	-0.8	0.7	-5.5	18.4*	71.4*	-38.1
Cc1ccc(C(=O)N2CCN(c3ccccc3Cl)CC2)cc1[N+](=O)[O-]	-4.8	0.9	/	12.0	0.5	/
